Measured values reported in ChEMBL document CHEMBL1125801, “Fluorinated colchicinoids: antitubulin and cytotoxic properties” (J Med Chem, 1991).

Legend:
Tubulin (Bos taurus) [1] = target: T1, Tubulin (Bos taurus) (UniProt Q6B856+Q862L2+Q862F3); details: at 5 µM
P388 [2] = assay: Cytotoxic activity against P388 mouse lymphocytic leukemia cell line (doxorubicin resistant).; format: functional; details: read-out: ED50 (the source's name)
P388 [3] = assay: Cytotoxic activity against P388 mouse lymphocytic leukemia cell line; format: functional; details: read-out: ED50 (the source's name)
Tubulin (Bos taurus) [4] = target: T1, Tubulin (Bos taurus); details: at 2 µM
Tubulin (Bos taurus) [5] = target: T1, Tubulin (Bos taurus); details: at 2 µM; remark: listed apart in the source
[6] = Retention time of the compound.; format: ADME
J774 [7] = assay: (§1) Cytotoxic activity against mouse macrophage cell line J7.COL-100.; format: functional; details: read-out: ED50 (the source's name)
J774 [8] = assay: Cytotoxic activity against mouse macrophage cell line J7.VBL-1; format: functional; details: read-out: ED50 (the source's name)
Tubulin (Bos taurus) [9] = target: T1, Tubulin (Bos taurus); details: at 5 µM; remark: listed apart in the source
J774.2 [10] = assay: Cytotoxic activity against mouse macrophage cell line J774.2; format: functional; details: read-out: ED50 (the source's name)
[11] = Partition coefficient (logP); format: physicochemical; details: octanol/water
[12] = Retention time of the compound; NT-Not Tested; format: ADME
J774.2 [13] = assay: Cytotoxic activity against mouse macrophage cell line J774.2 after 72 hr; format: functional; details: J774.2, 72 h, read-out: ED50 (the source's name)
How it was run: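 Mouse macrophage-like J774.2 (wild type) cells were incubated with or without drug for 72 h, before controls reached confluency, in triplicate per concentration.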

J774 [14] = assay: as §1; format: functional; details: J774, read-out: ED50
How it was run: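 Colchicine-resistant variant of mouse macrophage-like J774.2, kept in 100 μM colchicine. Cells were exposed with or without drug in triplicate per concentration for 72 h, ending before controls reached confluency, and then living cells were counted.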

Row | Compound | ITP (Tubulin (Bos taurus) [1]) [%] | EC50 (P388 [2]) [µM] | EC50 (P388 [3]) [µM] | ITP (Tubulin (Bos taurus) [4]) [%] | ITP (Tubulin (Bos taurus) [5]) [%] | tR [6] [min] | EC50 (J774 [7]) [µM] | EC50 (J774 [8]) [µM] | ITP (Tubulin (Bos taurus) [9]) [%] | EC50 (J774.2 [10]) [µM] | logP [11] | ITP (Tubulin (Bos taurus) [9]; at 100 µM) [%] | tR [12] [min] | EC50 (J774.2 [13]) [µM] | EC50 (J774 [14]) [µM]
1 | COc1cc2c(c(OC)c1O)-c1ccc(OC)c(=O)cc1C(NC(=O)C(F)(F)F)CC2 (configuration not stated) | 47 | 0.12 | 0.04 | 17 | 24 | 3.8 | 10.5 | 5 | 35 | 0.04 | 1.67 |  |  |  | 
2 | COc1cc2c(c(OC)c1OC)-c1cc/c(=N/CC(F)(F)F)c(O)cc1C(NC(C)=O)CC2 (configuration not stated) |  | 0.9 | 0.051 |  |  | 7.4 | 50 | 17 |  | 0.19 | 1.45 |  |  |  | 
3 | COc1c(O)cc2c(c1OC)-c1ccc(SC)c(=O)cc1C(NC(C)=O)CC2 (configuration not stated) |  |  |  |  |  | 3.8 |  |  |  |  | 1.43 |  |  |  | 
4 | COc1cc2c(c(OC)c1OC)-c1cc/c(=N/CCF)c(O)cc1C(NC(C)=O)CC2 (configuration not stated) |  | 0.47 | 0.023 |  |  | 5.1 | 32 | 4.8 |  | 0.15 | 1.7 |  |  |  | 
5 | COc1c(O)cc2c(c1OC)-c1ccc(SC)c(=O)cc1C(NC(=O)C(F)(F)F)CC2 (configuration not stated) |  |  |  |  |  | 5.3 |  |  |  |  | 2.61 |  |  |  | 
6 | CC/N=c1/ccc2c(cc1O)C(NC(C)=O)CCc1cc(OC)c(OC)c(OC)c1-2 (configuration not stated) |  | 0.32 | 0.005 |  |  | 7.5 | 15 | 1.9 |  | 0.01 | 2.34 |  |  |  | 
7 | COc1cc2c(c(OC)c1OC)-c1ccc(=N)c(O)cc1C(NC(C)=O)CC2 (configuration not stated) |  | 0.4 | 0.013 |  |  | 4 | 70 | 15 |  | 0.02 | 0.3 |  |  |  | 
8 | COc1cc2c(c(OC)c1OC)-c1ccc(=O)c(OC)cc1C(NC(=O)C(F)(F)F)CC2 (configuration not stated) |  | 13 | 1.5 |  |  |  |  | > 20 |  | 3.9 | 2.08 | 10 | 5.9 |  | 
9 | COc1cc2c(c(OC)c1O)-c1ccc(OC)c(=O)cc1C(NC(C)=O)CC2 (configuration not stated) |  | 1.22 | 0.095 |  |  | 3 | 140 | 62.5 |  | 0.3 | 0.48 |  |  |  | 
10 | COc1cc2c(c(OC)c1OC)-c1ccc(=O)c(O)cc1C(NC(=O)C(F)(F)F)CC2 (configuration not stated) |  | 6 | 3 |  |  |  | 4.9 | 20 |  | 3 | 1.82 | 44 |  |  | 
11 | COc1cc2c(c(OC)c1OC)-c1cc/c(=N/CC(F)(F)F)c(O)cc1C(NC(=O)C(F)(F)F)CC2 (configuration not stated) | 35 | 0.09 | 0.05 | 15 | 30 | 10.6 | 8.8 | 2.9 | 45 |  | 1.36 |  |  | 0.2 | 
12 | COc1cc2c(c(OC)c1OC)-c1ccc(=O)c(OC)cc1C(NC(C)=O)CC2 (configuration not stated) |  | 15 | 15 |  |  |  |  | > 50 |  | 5.6 | 1 |  | 3.9 |  | 
13 | COc1cc2c(c(OC)c1OC)-c1ccc(=N)c(O)cc1C(NC(=O)C(F)(F)F)CC2 (configuration not stated) | 79 | 0.06 | 0.013 | 42 | 48 | 5.7 | 4.5 | 1.3 | 82 | 0.01 | 2.32 |  |  |  | 
14 | COc1cc2c(c(OC)c1OC)-c1ccc(OC)c(=O)cc1[C@@H](NC(C)=O)CC2 [COLCHICINE] |  | 0.47 | 0.012 |  |  | 3.9 | 200 | 17 |  | 0.06 | 0.6 |  |  |  | 
15 | COc1cc2c(c(OC)c1OC)-c1ccc(=O)c(O)cc1C(NC(C)=O)CC2 (configuration not stated) |  | 10 | 1.2 |  |  |  |  | > 50 |  | 3.1 | 1.2 |  |  |  | > 1000
16 | COc1cc2c(c(OC)c1OC)-c1ccc(OC)c(=O)cc1[C@@H](NC(=O)C(F)(F)F)CC2 |  | 0.04 | 0.004 |  |  | 5.4 | 14 | 0.8 |  | 0.01 | 1.72 |  |  |  | 
